Assay results: article PMC6830765 (Innate Immunity, 2017)

Tests used:
[1] = system: IFN-γ; test: IFN-γ ELISA, LPS-treated CHME3; type: cell-based, human; conditions: selected dose
Outline: (§1)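 Human microglia (CHME3) and astrocyte (SVG) lines at fourth passage, inflamed with LPS. […] IL-12 or IFN-γ released into the extracellular medium was quantified with human ELISA kits 12 and 24 h after drug treatment. Controls were inflamed untreated cells and market-drug (Disprin)-treated cells.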

[2] = system: astrocyte (SVG) cell-line; test: MTT assay, SVG; type: cell-based, human; conditions: Homo sapiens, Astrocyte, read-out: IC50, half concentration of druggable compound to inhibit cell growth
Outline: (§2)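 MTT (thiazolyl blue tetrazolium bromide) assay on LPS-inflamed CHME3 or SVG cells, fourth passage. […] Read-out is percent viable cells, plus a growth-inhibitory IC50 (concentration halving cell growth) for each cell line.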

[3] = MTT assay, SVG; type: cell-based, human; conditions: human, SVG astrocyte cells
Outline: as §2

[4] = system: IFN-γ; test: IFN-γ ELISA, LPS-treated SVG; type: cell-based, human; conditions: selected dose
Outline: as §1

[5] = system: human microglia (CHME3); test: MTT assay, CHME3; type: cell-based; conditions: Homo sapiens, Microglia, read-out: IC50, half concentration of druggable compound to inhibit cell growth
Outline: as §2

[6] = MTT assay, CHME3; type: cell-based, human; conditions: human, CHME3 microglia cells
Outline: as §2

[7] = system: IL-12; test: IL-12 ELISA, LPS-treated SVG; type: cell-based, human; conditions: selected dose
Outline: as §1

[8] = system: IL-12; test: IL-12 ELISA, LPS-treated CHME3; type: cell-based, human; conditions: selected dose
Outline: as §1

Question: Which IFN-γ quantification ([1]; 12 h after drug treatment) does the source give for `O=C(/C=C/C=C/c1ccc2c(c1)OCO2)N(CCCO[N+](=O)[O-])c1ccc(CO)cc1` [PA-3′k, 3-((2 E,4 E)-5-(benzo[d][1,3]dioxol-5-yl)-N-(4-(hydroxymethyl)phenyl)penta-2,4-dienamido)propyl nitrate] here?
Answer: 46.35 ± 3.58

Question: And the IFN-γ quantification ([1]; 24 h after drug treatment)?
Answer: 54.86 ± 3.41

Question: What about the IC50 [2] of the same compound?
Answer: 0.0679 µg/mL

Question: What about the viability at 24 h [3] of the same compound?
Answer: 89.1 ± 1.96%

Question: And the IFN-γ quantification ([4]; 12 h after drug treatment)?
Answer: 42.57 ± 3.58

Question: And the IFN-γ quantification ([4]; 24 h after drug treatment)?
Answer: 55.81 ± 2.89

Question: What about the IC50 [5] of the same compound?
Answer: 0.0678 µg/mL

Question: What about the viability at 24 h [6] of the same compound?
Answer: 86.1 ± 2.57%

Question: What about the IL-12 quantification ([7]; 12 h after drug treatment) of the same compound?
Answer: 88.11 ± 2.80

Question: What about the IL-12 quantification ([7]; 24 h after drug treatment) of the same compound?
Answer: 96.37 ± 2.95

Question: And the IL-12 quantification ([8]; 12 h after drug treatment)?
Answer: 81.68 ± 4.00

Question: And the IL-12 quantification ([8]; 24 h after drug treatment)?
Answer: 101.88 ± 5.22
